From PubChem BioAssay
OXTR ag: agonists of human oxytocin receptor; P30559; CHO-OTR cells, Fluo-8 calcium fluorescence; normalized: DMSO 0%, oxytocin 100%; activation, % at 3 µM; actives 0.32% (n = 320,000); AID 2435;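 active = activation above the mean of all tested compounds plus 3 SD, cutoff set per screening run, cut at about 20% in these data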;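 note: peak over basal fluorescence ratio from a 100 s FLIPR kinetic read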
Target sequence (P30559 whole entry, looked up): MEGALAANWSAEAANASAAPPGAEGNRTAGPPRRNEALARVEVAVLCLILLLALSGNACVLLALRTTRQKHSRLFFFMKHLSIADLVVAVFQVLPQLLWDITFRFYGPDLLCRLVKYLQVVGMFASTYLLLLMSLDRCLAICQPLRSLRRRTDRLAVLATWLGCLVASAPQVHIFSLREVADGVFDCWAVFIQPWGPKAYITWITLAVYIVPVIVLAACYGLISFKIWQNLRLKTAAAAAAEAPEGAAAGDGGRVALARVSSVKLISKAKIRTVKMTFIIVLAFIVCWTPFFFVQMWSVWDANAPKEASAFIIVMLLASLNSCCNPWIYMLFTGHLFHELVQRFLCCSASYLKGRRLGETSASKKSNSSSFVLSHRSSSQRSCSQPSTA
CHO parental Ca: counter-screen for OX1R antagonists: effect in parental CHO cells; AID 463079; actives 0.63% (n = 330,000); parental CHO-K1, ATP-induced calcium, Fluo-8 fluorescence; inhibition, % at 5.6 µM;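 active = inhibition above that plate's mean sample inhibition plus 3 SD, cut at about 26% in these data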
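Assay system: parental CHO cells; Read-out basis: percent inhibition of ATP-evoked calcium rise, normalized to controls; Benchmarks: ATP and no-ATP DMSO wells; Compound dosing: single nominal dose of 5.6 µM per compound; Signal: Fluo-8 calcium dye fluorescence; Also added: ATP as calcium-mobilizing challenge; Repeats: singlicate.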
V1aR counter: activates human V1a receptor in oxytocin agonist counter-screen; CHO-V1R cells, Fluo-8 calcium fluorescence, agonist mode; 0% DMSO, 100% 3 nM vasopressin; AID 2797; activation, % at 3 µM; actives 0.25% (n = 320,000); P37288;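 active = activation above the mean activation of all tested compounds plus 3 SD, per screening run, cut at about 20% in these data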;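 note: signal is peak over basal fluorescence ratio across a 100 second FLIPR read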
OX1R antag-1: antagonists of human orexin 1 receptor (OX1R) | O43613 | OX1R-expressing cells, FRET antagonist read-out | actives 1.8% (n = 330,000) | inhibition, % at 6.6 µM; in the data active = inhibition mostly above about 38%, no sharp cut-off; inactive = mostly below about 40%
OX1R antag-2: antagonists of human orexin 1 receptor | O43613 | CHO/OX1R cells, Fluo-8 calcium fluorescence, orexin A | inhibition, % at 5 µM | actives 0.43% (n = 330,000) | AID 434989;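 active = inhibition above its plate's threshold, mean inhibition of all tested compounds on the plate plus 3 SD, cut at about 37% in these data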
OXTR potentiate: human OXTR potentiation; activation, % at 3 µM; actives 0.061% (n = 320,000); AID 2445; P30559; CHO-OTR cells, Fluo-8 calcium fluorescence, potentiator mode; 0% = oxytocin EC15, 100% = EC100;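 active = activation above that plate's cutoff, the mean activation of tested compounds plus 3 SD, cut at about 6.6% in these data, passing the limit was not always enough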
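Assay system: CHO cell line stably expressing human OTR. Reagent: EC15 oxytocin agonist. Dosing: single dose, 3.0 µM nominal final compound concentration. Timing: compound 6 min at room temperature before oxytocin, 100 s read. Signal: kinetic Fluo-8 calcium fluorescence. Controls: oxytocin EC15 low and EC100 high.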
OX1R HTRF confirm: OX1R (human) antagonism, HTRF confirmed; shares compounds with OX1R antag-1; OX1R-expressing cells, HTRF antagonist assay; inhibition, % at 6.6 µM; actives 49% (n = 1,800); in the data active = inhibition above about 55%;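 note: CHO cells expressing OX1R stimulated with orexin A at about EC80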
CHO-K1 HTRF: counter-screen: parental CHO-K1 HTRF response | shares compounds with OX1R antag-1 | parental CHO-K1 cells, HTRF counterscreen | inhibition, % at 6.6 µM | actives 48% (n = 1,800); in the data active = inhibition above about 17%
Numbers stand for hits; i = inactive; nt = no result given. An excerpt weighted towards active compounds, which were near 2.6% of everything screened.

SMILES	OXTR ag	CHO parental Ca	V1aR counter	OX1R antag-1	OX1R antag-2	OXTR potentiate	OX1R HTRF confirm	CHO-K1 HTRF
COc1cc(NS(=O)(=O)c2ccc(C)cc2)c2ncccc2c1	i	i	i	i	i	i	nt	nt
CCCn1nc([N+](=O)[O-])c(C(C#N)c2nc3ccccc3o2)c(Cl)c1=O (stereo not given)	i	i	i	87	i	i	i	22
Cn1c(O)c(N=NC(=O)c2ccccc2O)c2ccccc21	i	i	i	121	i	i	91	29
CCOc1ccc2nc(NC(=O)c3ccco3)sc2c1	i	i	i	i	i	i	nt	nt
COc1ccc(NS(=O)(=O)c2cccc(C(=O)O)c2)cc1S(=O)(=O)N1CCCCC1	i	i	i	i	i	i	nt	nt
CN1CCN(CCC(=O)N/N=C/c2cc([N+](=O)[O-])ccc2OC(F)F)CC1	i	i	i	i	i	i	nt	nt
CN(C)/C=C1/Oc2c(ccc3ccccc23)C1=O	i	i	i	88	i	i	85	i
O=[N+]([O-])c1ccc(-[n+]2ccc3ccccc3c2)c([N+](=O)[O-])c1	i	i	i	78	i	i	i	60
Cc1ccsc1C(=O)OCC(=O)Nc1nnc(-c2ccccc2)o1	i	i	i	78	i	i	i	i
O=C(CCNS(=O)(=O)c1cccc2nsnc12)NC1CCCc2ccccc21 (stereo not given)	i	i	i	i	i	i	nt	nt
COc1ccc(CC2(C)OC(c3ccccc3)=NN2C(C)=O)cc1 (stereo not given)	i	i	i	i	i	i	nt	nt
COc1ccc(/C=C2\SC(N3CCCCC3)=NC2=O)cc1	i	i	i	i	i	i	nt	nt
O=C(Cc1ccccc1Cl)Nc1cc(S(=O)(=O)N2CCOCC2)ccc1N1CCOCC1	i	i	i	i	i	i	nt	nt
CCOC(=O)COc1ccc2cc(C(=O)OCC)c(=O)oc2c1	i	i	i	110	i	i	i	38
CCOCCCn1c(=NC(=O)c2cccnc2)c(C(=O)OCC)cc2c(=O)n3ccccc3nc21	i	i	i	111	i	i	57	59
COc1ccc(-c2cc(C(F)F)n3ncc(C(=O)n4ccnc4C)c3n2)cc1	i	i	i	108	i	i	i	29
Cc1cc(C)cc(NC(=O)CSc2nnc(Cc3cccn3C)n2-c2ccc(F)cc2)c1	i	i	i	i	i	i	nt	nt
COc1ccc(CCC(=O)Nc2ccc(Cn3ccnc3)cc2)cc1	i	i	i	i	i	i	nt	nt
Cc1ccc2c(c1)c1nc3ccccc3nc1n2C	i	i	i	94	i	i	91	i
CC(Oc1ccccc1F)c1nnc(SCC(=O)NCc2ccc3c(c2)OCO3)o1 (stereo not given)	i	i	i	i	i	i	nt	nt
C=CCn1c(N)cc(=O)nc1SCC(=O)Nc1ccc(C(=O)OCC)cc1	i	i	i	i	i	i	nt	nt
Cc1ccc(NC(=O)COc2ccccc2)cc1S(=O)(=O)N1CCCCCC1	i	i	i	98	i	i	i	i
CCn1ncc(N2CCOCC2)c(Cl)c1=O	i	i	i	i	i	i	nt	nt
COc1cc(/C=C/C(=O)OCC(=O)c2c[nH]c3ccccc23)ccc1OC(F)F	i	i	i	i	i	i	nt	nt
CCN1C(=O)/C(=C/C=C2/Sc3ccc4ccccc4c3N2CCO)SC1=S	i	i	i	i	i	i	nt	nt
SMILES	OXTR ag	CHO parental Ca	V1aR counter	OX1R antag-1	OX1R antag-2	OXTR potentiate	OX1R HTRF confirm	CHO-K1 HTRF
COc1ccc2cc3c(N)c(C(=O)N4CCCC4)sc3nc2c1	i	i	i	98	i	i	89	i
COc1ccc(CCNc2c3ccccc3nc3ccccc23)cc1OC	i	i	i	i	i	i	nt	nt
CC(=O)N1C(=O)c2cccc3cccc(c23)C(=O)N1C(C)=O	i	i	i	116	i	i	i	65
CC(C)Cn1c(N)c(C(=O)COC(=O)c2ccc([N+](=O)[O-])o2)c(=O)n(C)c1=O	i	i	i	81	i	i	i	24
CCOc1ccc(NC(=O)CNS(=O)(=O)c2c(C)cc(C)cc2C)cc1	i	i	i	82	i	i	62	i
CCn1c(/C=C2/C(=O)N(C)c3ccccc32)nc2ccccc2c1=O	i	i	i	86	i	i	i	i
C=CCOc1ccc(CNc2ccc3[nH]c(=O)[nH]c3c2)cc1OCC	i	i	i	112	i	i	i	i
COc1ccc(CNc2nc(-c3ccccc3)nc3ccccc23)cc1OC	i	i	i	85	i	i	68	i
COC(=O)c1cc(C(=O)N2CCN(c3cccc(Cl)c3)CC2)cc([N+](=O)[O-])c1	i	i	i	i	i	i	nt	nt
COC(=O)C1CCN(C2=C(NS(=O)(=O)c3ccc(Cl)cc3)C(=O)c3ccccc3C2=O)CC1	i	i	i	98	i	i	i	59
COc1ccc(CCN2C(=O)c3cccnc3C2=O)cc1OC	i	i	i	82	i	i	i	21
COc1cc(C)cc(OC)c1OCC(=O)Nc1cc(C)on1	i	i	i	i	i	i	nt	nt
Cc1c(Cl)c([N+](=O)[O-])nn1CCCC(=O)N(Cc1ccccc1)Cc1ccccc1	i	i	i	84	i	i	85	i
Cc1onc(-c2ccccc2)c1C(=O)NNC(=O)c1ccccc1	i	i	i	i	i	i	nt	nt
Cc1c(C(=O)Nc2ccc3c(c2)OCCO3)oc2ccc(Br)cc12	i	i	i	82	i	i	76	i
Cc1c(C(=O)NN)nn(-c2ccc(Cl)cc2)c(=O)c1C#N	i	i	i	i	i	i	nt	nt
CCC(=O)N/C(=N\OCc1ccc(F)cc1)c1nonc1NC(=O)CC	i	i	i	i	i	i	nt	nt
CCCCn1c(N)c(N(Cc2ccccc2OC)C(=O)COc2ccccc2OC)c(=O)[nH]c1=O	i	i	i	i	i	i	nt	nt
C(=N\Nc1nc2ccccc2s1)/c1cccs1	i	i	i	i	i	i	nt	nt
O=C(CSc1ncccn1)N1CCC(Cc2ccccc2)CC1	i	i	i	i	i	i	nt	nt
CC1=C(C(=O)OC2CCCCC2)C(c2ccc(C)o2)C2=C(CCCC2=O)N1 (stereo not given)	i	i	i	99	i	i	87	i
Cc1ccc(N(Cc2cc3ccc(C)cc3[nH]c2=O)S(=O)(=O)c2ccccc2)cc1	i	i	i	i	i	i	nt	nt
CCOC(=O)Cn1c(=O)oc2cc(S(=O)(=O)NCCc3ccc(C)cc3)ccc21	i	i	i	i	i	i	nt	nt
Oc1ccccc1-c1cc(C(F)(F)C(F)F)nc(-c2ccccc2)n1	i	i	i	i	i	i	nt	nt
